TAAR1 ag: agonists of human TAAR1; activation, % at 3 µM; CHO RD-HGA16 TAAR1, Fluo-8 calcium fluorescence; vehicle wells 0%, saturating PEA agonist 100%; 360,000 compounds, 0.99% hits; AID 624467; Q96RJ0;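 active = activation above the mean activation of all test compounds in the run plus 3 SD, cut at about 38% in these data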
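Assay system: CHO-derived RD-HGA16 cells with stable Gα16 and human TAAR1; timing: 17-24 h seeding, 75 min 37 °C dye, 30 min RT; read-out: % activation from peak over basal fluorescence ratio, DMSO-to-PEA scaled; measured by: kinetic Fluo-8 calcium fluorescence; benchmarks: low control DMSO, high control PEA (EC100); doses: 3 µM single concentration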
TAAR1 antag: human TAAR1 antagonism | Q96RJ0 | CHO RD-HGA16 TAAR1, Fluo-8 calcium fluorescence, antagonist | inhibition, % at 3 µM | 360,000 compounds, 1.5% hits | AID 624466;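 active = inhibition above a per-plate cutoff, the mean inhibition of test compounds on that plate plus 3 SD, cut at about 49% in these data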;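 note: 0% = DMSO plus EC80 beta-PEA response and 100% = DMSO alone without agonist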
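Test system: hTAAR1-expressing CHO RD-HGA16 cells, Gα16-coupled; Probe or stimulus: EC80 β-phenethylamine stimulus; Compound dosing: single nominal final test compound concentration of 3 µM; Timing: 140 s kinetic read after compound, 140 s after agonist; Signal: Fluo-8 calcium-sensitive fluorescence; Measure: % inhibition of agonist calcium response; Controls: DMSO and EC80 PEA controls.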
TMEM16A act: mouse TMEM16A channel activation, primary screen; HEK293 TMEM16A/YFP-H148Q/I152L, iodide quench fluorescence; hits give low values; B-score at 10 µM; 340,000 compounds, 0.3% hits;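 active = fluorescence-ratio B-score plate-corrected deviation score at least 3 library SD below zero, with starting fluorescence score within 5 deviations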;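 note: channel opened by trigger with iodide after compound preincubation; score built on the fluorescence ratio of max minus min over baseline; more negative score means more quench and so TMEM16A activation or potentiation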
Target sequence (Q8BHY3 whole entry, looked up): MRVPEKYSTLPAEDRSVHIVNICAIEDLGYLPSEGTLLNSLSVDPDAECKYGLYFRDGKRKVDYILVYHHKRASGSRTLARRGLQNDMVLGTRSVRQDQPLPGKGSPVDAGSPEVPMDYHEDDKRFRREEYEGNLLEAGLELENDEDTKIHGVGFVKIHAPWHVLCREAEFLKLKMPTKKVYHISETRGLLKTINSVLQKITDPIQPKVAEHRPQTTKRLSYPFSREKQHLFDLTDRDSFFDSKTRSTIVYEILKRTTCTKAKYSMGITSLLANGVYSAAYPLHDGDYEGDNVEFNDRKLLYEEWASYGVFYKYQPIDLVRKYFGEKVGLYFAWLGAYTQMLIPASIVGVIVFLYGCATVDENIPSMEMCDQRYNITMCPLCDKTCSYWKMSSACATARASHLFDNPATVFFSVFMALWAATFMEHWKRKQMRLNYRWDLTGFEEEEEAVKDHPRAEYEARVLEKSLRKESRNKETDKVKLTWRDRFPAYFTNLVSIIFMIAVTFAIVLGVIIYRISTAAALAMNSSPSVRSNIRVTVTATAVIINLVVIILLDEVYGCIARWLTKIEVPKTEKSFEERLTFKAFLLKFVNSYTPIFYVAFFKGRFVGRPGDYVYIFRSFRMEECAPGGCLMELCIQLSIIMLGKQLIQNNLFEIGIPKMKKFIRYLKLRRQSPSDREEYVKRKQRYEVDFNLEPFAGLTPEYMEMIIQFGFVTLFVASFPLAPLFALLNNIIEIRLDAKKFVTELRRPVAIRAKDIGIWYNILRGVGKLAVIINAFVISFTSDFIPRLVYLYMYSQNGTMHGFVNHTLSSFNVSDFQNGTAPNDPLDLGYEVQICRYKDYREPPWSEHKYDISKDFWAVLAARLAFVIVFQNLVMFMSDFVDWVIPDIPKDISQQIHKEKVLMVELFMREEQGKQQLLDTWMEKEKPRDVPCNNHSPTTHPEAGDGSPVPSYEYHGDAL
ANO1 block: mouse TMEM16A channel inhibition, primary screen | Q8BHY3 | HEK293 TMEM16A/YFP iodide influx fluorescence, ionomycin | normalized B-score (activity score, 25-100; higher = stronger inhibition) at 10 µM | 310,000 compounds, 1.2% hits;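 active = ratio plate-corrected score three or more library SD toward inhibition, starting fluorescence score within five deviations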;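 note: score derived from kinetic fluorescence span divided by baseline fluorescence per well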
CRFBP-R2 block: CRF-BP/CRF-R2 complex antagonism | HEK293 CRF-R2/CRF-BP, CRF-induced calcium fluorescence | inhibition, % at 11.8 µM | 350,000 compounds, 0.59% hits;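 active = inhibition of the ligand-induced calcium signal above about 50% at the single tested concentration, limit read from the data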
CRFR2-BP ag: CRF-BP/CRF-R2 complex agonism; AID 588473; HEK293 CRF-R2/CRF-BP, calcium dye fluorescence (FLIPR); percent of saturating CRF peptide response; 350,000 compounds, 0.46% hits; activation, % at 13.2 µM;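 active = activation of at least 50%, plus an integration ratio under a set limit after plate pattern correction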;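 note: plate controls were neutral control wells without compound for no effect and CRF at EC100 for full effect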
TAAR1 ag confirm: human TAAR1 agonism, confirmed. shares compounds with TAAR1 ag. activation, % at 3 µM. CHO RD-HGA16 TAAR1, Fluo-8 calcium fluorescence; scaled: DMSO 0%, maximal phenethylamine 100%. AID 651783. 2,400 compounds, 82% hits;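 active = activation above a cutoff set at the run's mean compound activation plus 3 SD, cut at about 39% in these data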
Ga16 ag counter: counter-screen for TAAR1 agonists: nonselective agonists in parental cells; shares compounds with TAAR1 ag; CHO-Ga16 parental, Fluo-8 calcium fluorescence; normalized to maximal ATP response, DMSO zero; activation, % at 3 µM; 2,400 compounds, 50% hits; AID 651787;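 active = activation above the run cutoff, the mean activation over all tested wells plus 3 SD, cut at about 12% in these data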;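 note: 0% = DMSO wells and 100% = maximal ATP response on the peak over basal ratio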
TAAR1 desens: counter-screen for human TAAR1 agonists: agonists that desensitize TAAR1; 2,400 compounds, 46% hits; inhibition, % at 3 µM; shares compounds with TAAR1 ag; CHO RD-HGA16 hTAAR1, Fluo-8 calcium, beta-PEA response inhibition;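 active = inhibition above the run cutoff, the mean inhibition of all test compounds plus 3 SD, cut at about 49% in these data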;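 note: beta-PEA stimulus applied at its EC80; loss of beta-PEA calcium signal after compound pretreatment read as receptor desensitization; 0% = DMSO with beta-PEA at EC80 and 100% = DMSO alone without agonist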
Ga16 antag count: counter-screen for TAAR1 agonists: nonselective Ga16 antagonists; shares compounds with TAAR1 ag; CHO-Ga16 ATP-induced calcium, Fluo-8 fluorescence; inhibition, % at 3 µM; 2,400 compounds, 39% hits; AID 651952;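 active = inhibition above the plate's mean compound inhibition plus 3 SD, computed per plate, cut at about 22% in these data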;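 note: 0% = EC80 ATP with DMSO and 100% = DMSO wells without ATP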
An asterisk follows results filed as active; i = inactive; nt = no result given. Compounds with a hit are over-represented: about 3.9% of the library has one in this group of screens.

SMILES	TAAR1 ag	TAAR1 antag	TMEM16A act	ANO1 block	CRFBP-R2 block	CRFR2-BP ag	TAAR1 ag confirm	Ga16 ag counter	TAAR1 desens	Ga16 antag count
O=C(CN1C(=O)NC2(CCCC2)C1=O)OCCOc1ccc(Cl)cc1	0	-4	i	i	4	-1	nt	nt	nt	nt
COc1ccccc1-c1c(C)nn2c(N3CCN(Cc4ccccc4)CC3)cc(C)nc12	-3	-19	i	i	26	1	nt	nt	nt	nt
Cc1cc(C(F)F)n2ncc(C(=O)NCCc3ccc(Cl)cc3)c2n1	10	2	nt	i	-6	-1	nt	nt	nt	nt
CC(=O)Nc1ccc(NC(=O)C(C)OC(=O)CCCN2C(=O)c3cccc4cccc(c34)C2=O)cc1 (stereo unspecified)	10	-1	i	i	12	-3	nt	nt	nt	nt
O=C(O)C1CC(=O)N(CCc2ccccc2)C1 (stereo unspecified)	44*	17	i	i	-29	4	72*	3	0	6
C[C@H](O)[C@@H]1C(=O)N2CCc3ccc(-c4ccccc4)cc3[C@@H]2C[C@@H]1N(C)C(=S)Nc1ccc(F)cc1	66*	-3	nt	nt	-6	2	70*	34*	49*	46*
CCOC(=O)C1=C(COC(=O)COc2ccccc2C#N)NC(=O)NC1C (stereo unspecified)	4	-17	i	i	-3	-1	nt	nt	nt	nt
Cc1ccccc1C(=O)NNC(=S)NC(=O)c1ccccc1	123*	55*	i	i	16	160*	135*	112*	100*	78*
NNC(=O)c1ccc(COc2ccc3ccccc3c2)cc1	72*	-12	i	i	-23	0	93*	51*	49*	23*
Cc1cc(C)nc(NN2C(=O)/C(=C/c3ccccc3)SC2=S)n1	1	-3	i	i	-7	-1	nt	nt	nt	nt
COCCOC(=O)c1c(NC(=O)COC(=O)c2ccc(C)o2)sc(C(N)=O)c1C	7	-6	i	nt	4	-1	nt	nt	nt	nt
COc1cc(C)c(NC(=O)C(=S)NCCc2ccccc2)cc1C	66*	79*	i	i	-5	2	92*	2	85*	16
O=C(Nc1nc(-c2cc(Cl)sc2Cl)cs1)c1cccs1	0	-4	i	i	4	3	nt	nt	nt	nt
COc1ccc(-c2csc(NC(=O)c3cc(C)on3)c2C#N)cc1OC	46*	29	i	i	14	-2	14	7	13	17
CCCn1c(C)cc(/C=C(\C#N)C(=O)OCC(=O)N(CC)c2c(N)n(Cc3ccccc3)c(=O)[nH]c2=O)c1C	6	-20	i	nt	-5	6	nt	nt	nt	nt
COc1cccc(-c2c(C(=O)N/N=C/c3ccsc3)nnn2-c2nonc2N)c1	129*	32	i	i	-63	19	145*	106*	72*	29*
COC(=O)CNC(=O)CN(c1ccc(OC)cc1OC)S(=O)(=O)c1ccccc1	1	2	i	nt	7	-2	nt	nt	nt	nt
Cc1ccc2nc(NC(=O)CN3C(=O)NC4(CCCCC4)C3=O)sc2c1	2	-16	i	i	-21	2	nt	nt	nt	nt
CN(C(=O)c1ccc(NC(=O)Cc2ccc([N+](=O)[O-])cc2)cc1)C1CC1	77*	39	i	nt	-19	37	97*	41*	35	17
CC(C)(C)NC(=O)CN(Cc1cccs1)C(=O)C1COc2ccccc2O1 (stereo unspecified)	4	12	i	i	2	-1	nt	nt	nt	nt
CCOC(=O)c1cc(C)n(CCc2ccccc2)c1C	51*	20	i	i	-7	-1	64*	6	47	9
CCCCn1c(N)c(N(CCOC)C(=O)c2cnc(C)cn2)c(=O)[nH]c1=O	2	-35	i	i	11	0	nt	nt	nt	nt
CCN(CC)CCCn1c2c(c(SCC(=O)Nc3nc(C)cs3)nc1=O)CCC2	0	1	i	i	-4	-1	nt	nt	nt	nt
Cc1cc(C)nc(NS(=O)(=O)c2ccc(NC(=O)C3(c4ccc([N+](=O)[O-])cc4)CCCC3)cc2)n1	63*	37	i	i	-48	21	102*	39*	64*	36*
COc1ccc(NC(=O)CCc2nc(-c3ccccc3F)no2)cc1	48*	15	i	i	14	1	67*	8	44	20
SMILES	TAAR1 ag	TAAR1 antag	TMEM16A act	ANO1 block	CRFBP-R2 block	CRFR2-BP ag	TAAR1 ag confirm	Ga16 ag counter	TAAR1 desens	Ga16 antag count
Cc1cccc(NC(=O)C2(c3ccccc3)CCOCC2)c1	2	-2	i	i	5	0	nt	nt	nt	nt
CCOC(=O)C(C(=O)OCC)c1cc(Br)c2noc3c2c1C(=O)c1ccccc1-3	59*	73*	i	i	23	6	66*	62*	87*	85*
Cc1ccc(C2(C)NC(=O)N(CC(=O)NNC(=O)c3ccccc3)C2=O)cc1 (stereo unspecified)	8	8	i	nt	2	-1	nt	nt	nt	nt
Cc1cc(C)n(-c2nc3ccccc3nc2NCCc2ccccc2)n1	61*	-8	i	i	-4	3	36	1	3	3
COc1ccc(C2(C)NC(=O)N(CC(=O)c3cc(C)n(C4CC4)c3C)C2=O)cc1 (stereo unspecified)	137*	83*	i	nt	-52	100*	104*	50*	48	26*
CN(CC(=O)Nc1ccc(F)cc1)C(=O)COC(=O)CN1C(=O)NC2(CCCC2)C1=O	1	-12	i	i	-4	2	nt	nt	nt	nt
COc1ccccc1N1CCN(C(=O)c2cccc3c(=O)c(C)c(-c4ccccc4)oc23)CC1	70*	60*	i	i	-53	22	69*	37*	48	33*
Cc1ccc(C)c(S(=O)(=O)N(C)c2ccc(OC(=O)C3CCN(C(=O)Nc4ccccc4)CC3)cc2)c1	9	10	i	nt	3	2	nt	nt	nt	nt
COCc1cc(C)nc(N2CCNCC2)c1C#N	53*	8	i	i	-13	1	57*	0	22	3
O=C(NCCc1ccccc1)C1CC(=O)N(CCc2ccccc2)C1 (stereo unspecified)	44*	-6	i	i	-6	-1	68*	0	30	8

Bioassay records deposited in PubChem BioAssay by several laboratories.
